Measured values: ChEMBL document CHEMBL5724801, “EUbOPEN Chemogenomics Library - Multiplex” (2024)
Where “and” joins values, the source holds several entries; their conditions need not be identical. Equal values may be shown once.

Test system: U2OS
Assay: Multiplex assay against U2OS
Format: toxicity, cell-based
Settings: human
Procedure, shortened: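 Values for tubulin, mitochondrial-mass and membrane-permeability phenotypes are per cents of cells with healthy nuclei. These cells were identified by CellPathfinder machine-learning gating of live cells that had been stained at seeding with Hoechst33342, BioTracker Green Microtubule Cytoskeleton Dye, MitoTracker Red and Annexin V Alexa Fluor 680 and imaged on a CQ1 microscope at 37°C and 5% CO2 after compound addition. The gating first set Hoechst high-intensity objects apart from normal cells, then split normal cells into healthy, pyknosed or fragmented nuclei, and pyknosed cells into mitotic or apoptotic.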

[1] = 12 h, 1 µM, compound concentration 1 uM
[2] = 12 h, 10 µM, compound concentration 10 uM
[3] = 24 h, 1 µM, compound concentration 1 uM
[4] = 24 h, 10 µM, compound concentration 10 uM
[5] = 48 h, 1 µM, compound concentration 1 uM
[6] = 48 h, 10 µM, compound concentration 10 uM

Structure (SMILES): S=C(NCCCc1c[nH]cn1)NCCCN(Cc1ccc(Cl)c(Cl)c1)c1ccc(Br)cn1
- Population Apoptotic (%) [1]: 75% and 80%
- Population Fragmented Nuclei (%) [1]: 27% and 20%
- Population Healthy Nuclei (%) [1]: 63% and 68%
- Population Hoechst High Intensity Objects (%) [1]: 2% and 3%
- Population Membrane Permeable-Phenotype (%) [1]: 13% and 6%
- Population Mitochondria Different-Phenotype (%) [1]: 2% and 9%
- Population Mitotic Cells (%) [1]: 25% and 20%
- Population Normal (%) [1]: 97% and 96%
- Population Pyknosed Nuclei (%) [1]: 9% and 11%
- Population Tubulin-Different-Phenotype (%) [1]: 6% and 1%
- Total Cell Count [1]: 228 and 93
- Population Apoptotic (%) [2]: 66% and 58%
- Population Fragmented Nuclei (%) [2]: 27% and 24%
- Population Healthy Nuclei (%) [2]: 46%
- Population Hoechst High Intensity Objects (%) [2]: 6% and 0%
- Population Membrane Permeable-Phenotype (%) [2]: 86% and 84%
- Population Mitochondria Different-Phenotype (%) [2]: 26% and 60%
- Population Mitotic Cells (%) [2]: 33% and 41%
- Population Normal (%) [2]: 93% and 100%
- Population Pyknosed Nuclei (%) [2]: 26% and 29%
- Population Tubulin-Different-Phenotype (%) [2]: 83% and 89%
- Total Cell Count [2]: 220 and 82
- Population Apoptotic (%) [3]: 81% and 100%
- Population Fragmented Nuclei (%) [3]: 22% and 30%
- Population Healthy Nuclei (%) [3]: 69% and 65%
- Population Hoechst High Intensity Objects (%) [3]: 3% and 1%
- Population Membrane Permeable-Phenotype (%) [3]: 11% and 7%
- Population Mitochondria Different-Phenotype (%) [3]: 3% and 5%
- Population Mitotic Cells (%) [3]: 18% and 0%
- Population Normal (%) [3]: 96% and 98%
- Population Pyknosed Nuclei (%) [3]: 8% and 4%
- Population Tubulin-Different-Phenotype (%) [3]: 9% and 3%
- Total Cell Count [3]: 285 and 125
- Population Apoptotic (%) [4]: 62% and 60%
- Population Fragmented Nuclei (%) [4]: 33% and 29%
- Population Healthy Nuclei (%) [4]: 38% and 40%
- Population Hoechst High Intensity Objects (%) [4]: 5% and 2%
- Population Membrane Permeable-Phenotype (%) [4]: 59% and 77%
- Population Mitochondria Different-Phenotype (%) [4]: 17% and 32%
- Population Mitotic Cells (%) [4]: 37% and 39%
- Population Normal (%) [4]: 94% and 97%
- Population Pyknosed Nuclei (%) [4]: 28% and 29%
- Population Tubulin-Different-Phenotype (%) [4]: 54% and 64%
- Total Cell Count [4]: 227 and 79
- Population Apoptotic (%) [5]: 83% and 87%
- Population Fragmented Nuclei (%) [5]: 17% and 28%
- Population Healthy Nuclei (%) [5]: 74% and 60%
- Population Hoechst High Intensity Objects (%) [5]: 1% and 0%
- Population Membrane Permeable-Phenotype (%) [5]: 5%
- Population Mitochondria Different-Phenotype (%) [5]: 3%
- Population Mitotic Cells (%) [5]: 16% and 12%
- Population Normal (%) [5]: 98% and 99%
- Population Pyknosed Nuclei (%) [5]: 7% and 11%
- Population Tubulin-Different-Phenotype (%) [5]: 2% and 3%
- Total Cell Count [5]: 409 and 211
- Population Apoptotic (%) [6]: 70% and 73%
- Population Fragmented Nuclei (%) [6]: 43% and 50%
- Population Healthy Nuclei (%) [6]: 8% and 15%
- Population Hoechst High Intensity Objects (%) [6]: 21% and 15%
- Population Membrane Permeable-Phenotype (%) [6]: 46% and 57%
- Population Mitochondria Different-Phenotype (%) [6]: 20% and 42%
- Population Mitotic Cells (%) [6]: 29% and 26%
- Population Normal (%) [6]: 78% and 84%
- Population Pyknosed Nuclei (%) [6]: 47% and 33%
- Population Tubulin-Different-Phenotype (%) [6]: 26% and 57%
- Total Cell Count [6]: 230 and 105

Structure (SMILES): CCc1nn2c(C)cc(C)nc2c1Cc1ccc(-c2nnc(C3CCNCC3)o2)cc1
- Population Apoptotic (%) [1]: 42% and 85%
- Population Healthy Nuclei (%) [1]: 60% and 84%
- Population Hoechst High Intensity Objects (%) [1]: 3% and 2%
- Population Membrane Permeable-Phenotype (%) [1]: 12% and 14%
- Population Mitochondria Different-Phenotype (%) [1]: 10% and 17%
- Population Normal (%) [1]: 96% and 97%
- Population Pyknosed Nuclei (%) [1]: 10% and 6%
- Population Tubulin-Different-Phenotype (%) [1]: 11% and 4%
- Total Cell Count [1]: 251 and 110
- Population Apoptotic (%) [2]: 68% and 77%
- Population Fragmented Nuclei (%) [2]: 24% and 8%
- Population Healthy Nuclei (%) [2]: 55% and 76%
- Population Hoechst High Intensity Objects (%) [2]: 5% and 2%
- Population Membrane Permeable-Phenotype (%) [2]: 26% and 30%
- Population Mitochondria Different-Phenotype (%) [2]: 43% and 62%
- Population Mitotic Cells (%) [2]: 31% and 22%
- Population Normal (%) [2]: 94% and 97%
- Population Pyknosed Nuclei (%) [2]: 20% and 14%
- Population Tubulin-Different-Phenotype (%) [2]: 28% and 44%
- Total Cell Count [2]: 214 and 129
- Population Apoptotic (%) [3]: 80% and 87%
- Population Fragmented Nuclei (%) [3]: 26% and 13%
- Population Healthy Nuclei (%) [3]: 63% and 80%
- Population Hoechst High Intensity Objects (%) [3]: 2% and 3%
- Population Membrane Permeable-Phenotype (%) [3]: 4% and 7%
- Population Mitochondria Different-Phenotype (%) [3]: 6% and 12%
- Population Mitotic Cells (%) [3]: 20% and 12%
- Population Normal (%) [3]: 97% and 96%
- Population Pyknosed Nuclei (%) [3]: 10% and 6%
- Population Tubulin-Different-Phenotype (%) [3]: 3%
- Total Cell Count [3]: 296 and 130
- Population Apoptotic (%) [4]: 77% and 71%
- Population Fragmented Nuclei (%) [4]: 24% and 15%
- Population Healthy Nuclei (%) [4]: 55% and 71%
- Population Hoechst High Intensity Objects (%) [4]: 3%
- Population Membrane Permeable-Phenotype (%) [4]: 9% and 16%
- Population Mitochondria Different-Phenotype (%) [4]: 40% and 61%
- Population Mitotic Cells (%) [4]: 22% and 28%
- Population Normal (%) [4]: 96%
- Population Pyknosed Nuclei (%) [4]: 19% and 13%
- Total Cell Count [4]: 236 and 163
- Population Apoptotic (%) [5]: 90% and 85%
- Population Fragmented Nuclei (%) [5]: 17% and 12%
- Population Healthy Nuclei (%) [5]: 71% and 72%
- Population Hoechst High Intensity Objects (%) [5]: 2%
- Population Membrane Permeable-Phenotype (%) [5]: 6% and 7%
- Population Mitochondria Different-Phenotype (%) [5]: 2% and 6%
- Population Mitotic Cells (%) [5]: 10% and 14%
- Population Normal (%) [5]: 97%
- Population Pyknosed Nuclei (%) [5]: 10% and 14%
- Population Tubulin-Different-Phenotype (%) [5]: 4%
- Total Cell Count [5]: 376 and 187
- Population Apoptotic (%) [6]: 82% and 75%
- Population Fragmented Nuclei (%) [6]: 24% and 12%
- Population Healthy Nuclei (%) [6]: 55% and 71%
- Population Hoechst High Intensity Objects (%) [6]: 2%
- Population Membrane Permeable-Phenotype (%) [6]: 10% and 22%
- Population Mitochondria Different-Phenotype (%) [6]: 29% and 31%
- Population Mitotic Cells (%) [6]: 17% and 24%
- Population Normal (%) [6]: 97%
- Population Pyknosed Nuclei (%) [6]: 19% and 15%
- Total Cell Count [6]: 290 and 219

Structure (SMILES): N[C@](CC1c2ccccc2Oc2ccccc21)(C(=O)O)[C@H]1C[C@@H]1C(=O)O
- Population Apoptotic (%) [1]: 80% and 72%
- Population Fragmented Nuclei (%) [1]: 22% and 10%
- Population Healthy Nuclei (%) [1]: 67% and 79%
- Population Hoechst High Intensity Objects (%) [1]: 1%
- Population Membrane Permeable-Phenotype (%) [1]: 6% and 1%
- Population Mitochondria Different-Phenotype (%) [1]: 2% and 8%
- Population Mitotic Cells (%) [1]: 20% and 27%
- Population Normal (%) [1]: 98%
- Population Pyknosed Nuclei (%) [1]: 9%
- Population Tubulin-Different-Phenotype (%) [1]: 4% and 3%
- Total Cell Count [1]: 218 and 114
- Population Apoptotic (%) [2]: 84% and 83%
- Population Fragmented Nuclei (%) [2]: 18% and 19%
- Population Healthy Nuclei (%) [2]: 72% and 76%
- Population Hoechst High Intensity Objects (%) [2]: 3% and 0%
- Population Membrane Permeable-Phenotype (%) [2]: 5% and 7%
- Population Mitochondria Different-Phenotype (%) [2]: 3% and 0%
- Population Mitotic Cells (%) [2]: 16%
- Population Normal (%) [2]: 96% and 100%
- Population Pyknosed Nuclei (%) [2]: 8% and 4%
- Population Tubulin-Different-Phenotype (%) [2]: 2%
- Total Cell Count [2]: 295 and 141
- Population Apoptotic (%) [3]: 78% and 63%
- Population Fragmented Nuclei (%) [3]: 20% and 14%
- Population Healthy Nuclei (%) [3]: 70% and 77%
- Population Hoechst High Intensity Objects (%) [3]: 1% and 0%
- Population Membrane Permeable-Phenotype (%) [3]: 1% and 4%
- Population Mitochondria Different-Phenotype (%) [3]: 1% and 5%
- Population Mitotic Cells (%) [3]: 21% and 36%
- Population Normal (%) [3]: 98% and 99%
- Population Pyknosed Nuclei (%) [3]: 8%
- Population Tubulin-Different-Phenotype (%) [3]: 1% and 2%
- Total Cell Count [3]: 272 and 137
- Population Apoptotic (%) [4]: 80% and 81%
- Population Fragmented Nuclei (%) [4]: 13% and 15%
- Population Healthy Nuclei (%) [4]: 79% and 77%
- Population Hoechst High Intensity Objects (%) [4]: 3% and 0%
- Population Membrane Permeable-Phenotype (%) [4]: 3% and 8%
- Population Mitochondria Different-Phenotype (%) [4]: 3% and 1%
- Population Mitotic Cells (%) [4]: 20% and 18%
- Population Normal (%) [4]: 96% and 99%
- Population Pyknosed Nuclei (%) [4]: 7% and 6%
- Population Tubulin-Different-Phenotype (%) [4]: 1% and 3%
- Total Cell Count [4]: 365 and 164
- Population Apoptotic (%) [5]: 89% and 85%
- Population Fragmented Nuclei (%) [5]: 14% and 16%
- Population Healthy Nuclei (%) [5]: 75% and 72%
- Population Hoechst High Intensity Objects (%) [5]: 2% and 1%
- Population Membrane Permeable-Phenotype (%) [5]: 3% and 5%
- Population Mitochondria Different-Phenotype (%) [5]: 1% and 3%
- Population Mitotic Cells (%) [5]: 10% and 15%
- Population Normal (%) [5]: 97% and 98%
- Population Pyknosed Nuclei (%) [5]: 9% and 10%
- Population Tubulin-Different-Phenotype (%) [5]: 1% and 4%
- Total Cell Count [5]: 403 and 190
- Population Apoptotic (%) [6]: 90% and 81%
- Population Fragmented Nuclei (%) [6]: 15% and 12%
- Population Healthy Nuclei (%) [6]: 77% and 78%
- Population Hoechst High Intensity Objects (%) [6]: 1% and 0%
- Population Membrane Permeable-Phenotype (%) [6]: 4% and 7%
- Population Mitochondria Different-Phenotype (%) [6]: 3% and 1%
- Population Mitotic Cells (%) [6]: 10% and 18%
- Population Normal (%) [6]: 98% and 100%
- Population Pyknosed Nuclei (%) [6]: 7% and 9%
- Population Tubulin-Different-Phenotype (%) [6]: 2% and 3%
- Total Cell Count [6]: 554 and 238
